# Assays:
# [1] = test system: Sarcoma-180; assay: Antitumor activity against mouse Sarcoma 180 cells allografted in mouse assessed as reduction in tumor growth at 100 mg/kg, ip qd for 8 days measured one day after last treatment relative to control; assay type: functional; settings: Sarcoma-180, ip, route intraperitoneal, read-out: TGI
# Outline: (§1)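 Female CD mice (18-20 g) implanted subcutaneously with 3×10^7 Sarcoma 180 tumor cells in the right ventrolateral area. Doses tested were 100, 50, 25 and 12.5 mg/kg.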
# [2] = test system: Mus musculus; assay: Toxicity in mouse allografted with mouse Sarcoma 180 cells assessed as mortality at 100 mg/kg, ip qd for 8 days measured one day after last treatment relative to control; assay type: organism-based; set-up: dose 100 mg/kg, route intraperitoneal; settings: in vivo, 192 h; outline: as §1
# [3] = test system: Sarcoma-180; assay: Antitumor activity against mouse Sarcoma 180 cells allografted in mouse assessed as reduction in tumor growth at 50 mg/kg, ip qd for 8 days measured one day after last treatment relative to control; assay type: functional; settings: Sarcoma-180, ip, route intraperitoneal, read-out: TGI; outline: as §1
# [4] = test system: Sarcoma-180; assay: Antitumor activity against mouse Sarcoma 180 cells allografted in mouse assessed as reduction in tumor growth at 25 mg/kg, ip qd for 8 days measured one day after last treatment relative to control; assay type: functional; settings: Sarcoma-180, ip, route intraperitoneal, read-out: TGI; outline: as §1
# [5] = test system: Sarcoma-180; assay: Antitumor activity against mouse Sarcoma 180 cells allografted in mouse assessed as reduction in tumor growth at 12.5 mg/kg, ip qd for 8 days measured one day after last treatment relative to control; assay type: functional; settings: Sarcoma-180, ip, route intraperitoneal, read-out: TGI; outline: as §1
# [6] = test system: Mus musculus; assay: Toxicity in mouse allografted with mouse Sarcoma 180 cells assessed as mortality at 50 mg/kg, ip qd for 8 days measured one day after last treatment relative to control; assay type: organism-based; set-up: dose 50 mg/kg, route intraperitoneal; settings: in vivo, 192 h; outline: as §1
# [7] = test system: Mus musculus; assay: Toxicity in mouse allografted with mouse Sarcoma 180 cells assessed as mortality at 25 mg/kg, ip qd for 8 days measured one day after last treatment relative to control; assay type: organism-based; set-up: dose 25 mg/kg, route intraperitoneal; settings: in vivo, 192 h; outline: as §1
# [8] = test system: Mus musculus; assay: Toxicity in mouse allografted with mouse Sarcoma 180 cells assessed as mortality at 12.5 mg/kg, ip qd for 8 days measured one day after last treatment relative to control; assay type: organism-based; set-up: dose 12.5 mg/kg, route intraperitoneal; settings: in vivo, 192 h; outline: as §1
Structure (SMILES),inhibition in vivo at 100 mg/kg [1],Activity [2],inhibition in vivo at 50 mg/kg [3],inhibition in vivo at 25 mg/kg [4],inhibition in vivo at 12.5 mg/kg [5],Activity [6],Activity [7],Activity [8]
Nc1cc2c(ncn2[C@@H]2O[C@H](CO)[C@@H](O)[C@@H]2O)c(=O)[nH]1,16%,Non-toxic,–,–,–,–,–,–
Nc1cc2c(ncn2[C@H]2O[C@H](CO)[C@@H](O)[C@@H]2O)c(=O)[nH]1,24.2%,Non-toxic,–,–,–,–,–,–
Nc1cc2ncn([C@@H]3O[C@H](CO)[C@@H](O)[C@@H]3O)c2c(=O)[nH]1,5.6%,Non-toxic,–,–,–,–,–,–
Nc1cc2ncn([C@H]3O[C@H](CO)[C@@H](O)[C@@H]3O)c2c(=O)[nH]1,0%,Non-toxic,–,–,–,–,–,–
Nc1cc2nc[nH]c2c(=O)[nH]1 [DEZAGUANINE],89.6%,Toxic,74.2%,78.2%,46.2%,Non-toxic,Non-toxic,Non-toxic
